Activity calls are given as the source filed them. How the calls were made is not given here.
What was measured:
[1] = test system: 3-phosphoinositide dependent protein kinase-2, PDK2; test: Inhibition of PDK2 in human PC3 cells assessed as Akt Ser-473 dephosphorylation by Western blot analysis; type: functional, cell-based; conditions: PC-3
Summary of the method: (§1)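 Cells exposed 24 h in 5% FBS medium, final DMSO 0.1%; lysed in 1% SDS/10 mM EDTA/50 mM Tris pH 8.1, equal protein on SDS-PAGE, nitrocellulose, primary antibody 1:1000 at 4°C for 2 h, HRP secondary 1:5000, ECL detection; blots representative of three independent experiments.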

[2] = molecular target: T1, 3-phosphoinositide-dependent protein kinase 1 (Homo sapiens) (UniProt O15530); test: Inhibition of PDK2 in human PC3 cells assessed as Akt Thr-308 dephosphorylation by Western blot analysis; type: functional, cell-based; conditions: PC-3; summary of the method: as §1
T1 sequence (whole entry): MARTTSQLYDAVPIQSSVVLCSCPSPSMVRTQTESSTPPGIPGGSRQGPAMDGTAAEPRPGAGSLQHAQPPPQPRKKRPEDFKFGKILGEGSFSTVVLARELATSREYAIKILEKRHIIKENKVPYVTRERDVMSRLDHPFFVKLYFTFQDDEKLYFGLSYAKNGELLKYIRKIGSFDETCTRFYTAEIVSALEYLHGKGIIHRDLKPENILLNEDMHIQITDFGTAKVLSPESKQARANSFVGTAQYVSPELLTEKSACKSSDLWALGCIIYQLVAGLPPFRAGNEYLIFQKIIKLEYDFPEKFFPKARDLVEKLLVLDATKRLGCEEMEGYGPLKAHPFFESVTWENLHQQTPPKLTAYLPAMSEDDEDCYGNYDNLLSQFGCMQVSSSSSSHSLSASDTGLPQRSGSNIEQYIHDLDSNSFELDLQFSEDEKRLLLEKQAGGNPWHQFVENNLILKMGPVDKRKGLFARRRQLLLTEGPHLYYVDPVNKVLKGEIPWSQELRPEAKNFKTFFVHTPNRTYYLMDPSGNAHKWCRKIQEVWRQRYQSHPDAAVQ

Row | Compound | inhibition [1] | inhibition [2]
1 | CNC(=O)CCc1cc(-c2ccc(-c3ccc(C(F)(F)F)cc3)cc2)n(-c2ccc(N3CCOCC3)cc2)n1 | inactive | inactive
2 | NCCC(=O)Nc1ccc(-n2nc(C(F)(F)F)cc2-c2ccc(-c3ccc(C(F)(F)F)cc3)cc2)cc1 | inactive | inactive
3 | CCNC(=O)CCc1cc(-c2ccc(-c3ccc(C(F)(F)F)cc3)cc2)n(-c2ccc(NC(=O)CCN)cc2)n1 | inactive | inactive
4 | NC(Cc1ccccc1)C(=O)Nc1ccc(-n2nc(C(F)(F)F)cc2-c2ccc(-c3ccc(C(F)(F)F)cc3)cc2)cc1 (stereo not given) | inactive | inactive
5 | CCNC(=O)CCc1cc(-c2ccc(-c3ccc(C(F)(F)F)cc3)cc2)n(-c2ccc(N3CCNCC3)cc2)n1 | Active | inactive
6 | CC(C)CC(N)C(=O)Nc1ccc(-n2nc(C(F)(F)F)cc2-c2ccc(-c3ccc(C(F)(F)F)cc3)cc2)cc1 (stereo not given) | inactive | inactive
7 | O=C(c1ccncc1)N1CCN(c2ccc(-n3nc(C(F)(F)F)cc3-c3ccc4c(ccc5ccccc54)c3)cc2)CC1 | inactive | inactive
8 | CNC(=O)c1cc(-c2ccc(-c3ccc(C(F)(F)F)cc3)cc2)n(-c2ccc(N3CCNCC3)cc2)n1 | inactive | inactive
9 | NC(=O)c1ccc(C(=O)N2CCN(c3ccc(-n4nc(C(F)(F)F)cc4-c4ccc5c(ccc6ccccc65)c4)cc3)CC2)cc1 | inactive | inactive
10 | Nc1ccc(C(=O)N2CCN(c3ccc(-n4nc(C(F)(F)F)cc4-c4ccc5c(ccc6ccccc65)c4)cc3)CC2)cc1 | inactive | inactive

Reference: ChEMBL document CHEMBL1828498, “Identification and characterization of a novel integrin-linked kinase inhibitor” (J Med Chem, 2011)
